Laboratory results as given in ChEMBL document CHEMBL5154735, “Interaction of A3 adenosine receptor ligands with the human multidrug transporter ABCG2” (Eur J Med Chem, 2022).
Values belong to the compound of their own block, whether it stands above or below them.

Legend:
ABCG2 [1] = target: T1, ABCG2 (Homo sapiens, UniProt Q9UNQ0); test: Activation of human ABCG2-mediated ATPase activity preincubated for 2 mins followed by ATP addition at 2.5 M and measured after 20 mins by colorimetric assay relative to control; set-up: dose or concentration left out as unconfirmed; conditions: read-out: Activity
T1 sequence (Q9UNQ0 whole entry): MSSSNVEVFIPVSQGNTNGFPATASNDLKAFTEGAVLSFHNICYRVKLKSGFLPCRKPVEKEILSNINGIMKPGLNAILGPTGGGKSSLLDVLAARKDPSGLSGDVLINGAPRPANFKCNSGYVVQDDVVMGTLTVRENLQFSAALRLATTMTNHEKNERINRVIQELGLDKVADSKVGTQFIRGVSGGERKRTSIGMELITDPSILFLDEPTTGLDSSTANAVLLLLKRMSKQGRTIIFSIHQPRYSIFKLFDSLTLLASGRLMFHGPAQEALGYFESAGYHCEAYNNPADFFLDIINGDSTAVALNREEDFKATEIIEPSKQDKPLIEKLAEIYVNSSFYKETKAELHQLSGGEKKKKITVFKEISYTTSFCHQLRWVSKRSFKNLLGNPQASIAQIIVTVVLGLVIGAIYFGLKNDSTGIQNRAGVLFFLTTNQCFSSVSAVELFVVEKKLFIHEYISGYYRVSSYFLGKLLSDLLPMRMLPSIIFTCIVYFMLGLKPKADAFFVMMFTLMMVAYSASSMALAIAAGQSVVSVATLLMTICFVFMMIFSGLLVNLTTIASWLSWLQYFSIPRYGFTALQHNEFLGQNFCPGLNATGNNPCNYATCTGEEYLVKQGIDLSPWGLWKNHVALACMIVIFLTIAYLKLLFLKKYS
Method in brief: (§1)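 Total membrane vesicles from High-Five insect cells expressing human ABCG2 (hypotonic lysis, differential centrifugation), 10 μg protein/tube, in MES-Tris pH 6.8 buffer with KCl, MgCl2, NaN3, EGTA, ouabain, DTT. Compound in DMSO added ± sodium orthovanadate (0.3 mM), DMSO control. Preincubated 2 min at 37°C, then 5 mM ATP, 20 min. SDS stop, Pi measured colorimetrically. Three independent experiments in duplicate, mean ± SE.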

ABCG2 [2] = target: T1, ABCG2; test: Activation of human ABCG2-mediated ATPase activity preincubated for 2 mins followed by ATP addition at 10 M and measured after 20 mins by colorimetric assay relative to control; set-up: dose or concentration left out as unconfirmed; conditions: read-out: Activity; method in brief: as §1
ABCG2 [3] = target: T1, ABCG2; test: Effect on human ABCG2 transporter preincubated for 2 mins followed by ATP addition assessed as basal ATPase activity at 100 nM and measured after 20 mins by colorimetric assay relative to control; conditions: read-out: Activity; method in brief: as §1
ABCG2 [4] = target: T1, ABCG2; test: Activation of human ABCG2-mediated ATPase activity preincubated for 2 mins followed by ATP addition at 100 nM and measured after 20 mins by colorimetric assay relative to control; conditions: read-out: Activity; method in brief: as §1
Adenosine receptor A3 = target: T2, Adenosine receptor A3 (Homo sapiens, UniProt P0DMS8); test: Binding affinity towards human adenosine A3 receptor
T2 sequence (P0DMS8 whole entry): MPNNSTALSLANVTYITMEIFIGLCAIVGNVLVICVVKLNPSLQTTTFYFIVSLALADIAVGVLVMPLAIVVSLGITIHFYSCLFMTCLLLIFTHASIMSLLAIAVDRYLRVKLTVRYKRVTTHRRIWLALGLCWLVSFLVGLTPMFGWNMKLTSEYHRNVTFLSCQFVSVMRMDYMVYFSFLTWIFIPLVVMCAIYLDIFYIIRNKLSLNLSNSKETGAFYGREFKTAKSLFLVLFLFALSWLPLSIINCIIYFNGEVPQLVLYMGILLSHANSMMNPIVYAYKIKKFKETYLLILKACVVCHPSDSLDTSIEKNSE

[5] = target: T3, Broad substrate specificity ATP-binding cassette transporter ABCG2 (Homo sapiens, UniProt Q9UNQ0); test: Activation of human ABCG2-mediated ATPase activity preincubated for 2 mins followed by ATP addition and measured after 20 mins by colorimetric assay; method in brief: as §1
T3 sequence (Q9UNQ0 whole entry): T1 sequence (Q9UNQ0 whole entry)

ABCG2 [6] = target: T1, ABCG2; test: Inhibition of human ABCG2 in human R5 cells assessed as inhibition of mitoxantrone efflux at 10 uM measured by flow cytometric analysis relative to control; format: cell-based; conditions: probe mitoxantrone
Method in brief: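 HEK293 cells transfected with full-length ABCG2 (R-5) or empty pcDNA vector, grown in MEM with 10% FBS and 2 mg/ml G418. Cells incubated in IMDM with 5% FBS, 5 μM mitoxantrone (final) ± compound, 37°C for 45 min. Washed in cold IMDM, resuspended in cold PBS with 1% BSA, read by flow cytometry.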

ABCG2 [7] = target: T1, ABCG2; test: Activation of human ABCG2-mediated ATPase activity preincubated for 2 mins followed by ATP addition at 2.5 uM and measured after 20 mins by colorimetric assay relative to control; conditions: read-out: Activity; method in brief: as §1

activity at 20 min (ABCG2 [1]): 124%
activity at 20 min (ABCG2 [2]): 122%
Compound: CCCNc1nc(C#Cc2ccc(Cl)s2)nc2c1ncn2[C@@H]1O[C@H](C(=O)NC)[C@@H](O)[C@H]1O

activity at 20 min (ABCG2 [1]): 112%
activity at 20 min (ABCG2 [2]): 122%
Compound: CNC(=O)[C@H]1O[C@@H](n2cnc3c(NC)nc(C#Cc4ccc(Cl)s4)nc32)[C@H](O)[C@@H]1O

activity at 20 min, 0.1 µM (ABCG2 [3]): ≤ 30%
Compound: CNc1nc(C#Cc2ccc(Cl)s2)nc2c1ncn2[C@@H]1O[C@H](C(=O)OC)[C@@H](O)[C@H]1O

activity at 20 min, 0.1 µM (ABCG2 [4]): 92.1%
Ki (Adenosine receptor A3): ≥ 99 nM
Compound: Cn1cnc2c(NCCc3ccccc3)nc(C#Cc3ccc(Cl)s3)nc21

activity at 20 min, 0.1 µM (ABCG2 [4]): 79.6%
Ki (Adenosine receptor A3): ≥ 99 nM
Compound: COc1ccc(CCNC2=NC(I)=NC3=NC=CC32)cc1O (configuration not stated)

activity at 20 min, 0.1 µM (ABCG2 [4]): 40.5%
Compound: Clc1cccc(CNC2=NC(C#Cc3ccc(Cl)s3)=NC3=NC=NC32)c1 (configuration not stated)

EC50 [5]: 50 nM
activity at 20 min (ABCG2 [1]): 165%
activity at 20 min (ABCG2 [2]): 164%
Ki (Adenosine receptor A3): ≥ 99 nM
Compound: Fc1ccc(C#CC2=NC3=NC=NC3C(NCc3cccc(Cl)c3)=N2)cc1F (configuration not stated)
inhibition at 10 µM (ABCG2 [6]): 81.4%

activity at 20 min, 0.1 µM (ABCG2 [4]): 104%
Ki (Adenosine receptor A3): ≥ 99 nM
Compound: COc1ccc(CCNC2=NC(C#Cc3ccc(Cl)s3)=NC3=NC=CC32)cc1O (configuration not stated)

activity at 20 min, 0.1 µM (ABCG2 [4]): 80.8%
Ki (Adenosine receptor A3): ≥ 99 nM
Compound: Clc1ccc(C#CC2=NC3=NC=NC3C(NCCc3ccccc3)=N2)s1 (configuration not stated)

activity at 20 min, 0.1 µM (ABCG2 [4]): 95.9%
Ki (Adenosine receptor A3): ≥ 99 nM
Compound: Oc1ccc(CCNC2=NC(C#Cc3ccc(Cl)s3)=NC3=NC=NC32)cc1O (configuration not stated)

activity at 20 min, 0.1 µM (ABCG2 [3]): ≤ 30%
Compound: CCOC(=O)[C@]12C[C@@H]1[C@@H](n1cnc3c(NC)nc(C#Cc4ccc(F)s4)nc31)[C@H](O)[C@@H]2O

activity at 20 min, 0.1 µM (ABCG2 [3]): ≤ 30%
Compound: CNc1nc(C#Cc2ccc(Cl)s2)nc2c1ncn2[C@H]1[C@H](O)[C@H](O)[C@@]2(C(=O)OCCc3ccccc3)C[C@H]12

activity at 20 min, 0.1 µM (ABCG2 [4]): 38.8%
Compound: CNc1nc(C#Cc2ccc(Cl)s2)nc2c1ncn2[C@H]1[C@H](O)[C@H](O)[C@@]2(C(=O)OCCCc3ccccc3)C[C@H]12

EC50 [5]: 70 nM
activity at 20 min (ABCG2 [1]): 66.2%
activity at 20 min (ABCG2 [2]): 98.2%
Compound: CNC(=O)C1O[C@@H](n2cnc3c(NCc4cccc(I)c4)ncnc32)[C@H](O)[C@@H]1O (single isomer, unassigned)

activity at 20 min (ABCG2 [1]): 75.2%
activity at 20 min (ABCG2 [2]): 54.1%
Ki (Adenosine receptor A3): ≥ 99 nM
Compound: O[C@@H]1[C@H](O)C2CC2[C@H]1n1cnc2c(NCc3cccc(Cl)c3)nc(C#Cc3ccc(F)c(F)c3)nc21 (single isomer, unassigned)

activity at 20 min, 0.1 µM (ABCG2 [3]): ≤ 30%
Compound: CCOC(=O)C12CC1[C@@H](n1cnc3c(NC)nc(C#Cc4ccc(Cl)s4)cc31)[C@H](O)[C@@H]2O (single isomer, unassigned)

activity at 20 min, 0.1 µM (ABCG2 [4]): 37.9%
Compound: CCOC(=O)C12C[C@@H]1[C@@H](n1ccc3c(NCCCc4ccccc4)nc(C#Cc4ccccc4)nc31)[C@H](O)[C@@H]2O (single isomer, unassigned)

activity at 20 min, 0.1 µM (ABCG2 [3]): ≤ 30%
Compound: CCOC(=O)C12CC1[C@@H](n1ccc3c(NCC4CC4)nc(C#Cc4ccccc4)nc31)[C@H](O)[C@@H]2O (single isomer, unassigned)

activity at 20 min, 0.1 µM (ABCG2 [4]): 59.3%
Compound: CCOC(=O)C12CC1[C@@H](n1cnc3c(NCCc4ccc(O)c(OC)c4)nc(C#Cc4ccc(Cl)s4)nc31)[C@H](O)[C@@H]2O (single isomer, unassigned)

activity at 20 min, 2.5 µM (ABCG2 [7]): 101%
EC50 [5]: 14 nM
Compound: CNC(=O)C12CC1[C@@H](n1cnc3c(N[C@H]4C[C@@H]4c4ccc(F)c(F)c4)nc(C#Cc4cccc(F)c4)nc31)[C@H](O)[C@@H]2O (single isomer, unassigned)
inhibition at 10 µM (ABCG2 [6]): 97.2%
